Results from ChEMBL document CHEMBL5108090, “Structure-activity relationship study of PROTACs against hematopoietic prostaglandin D2 synthase” (RSC Med Chem, 2022).
Active and inactive are the calls of the source. The rule behind the calls is not given here.

What was measured:
[1] = target: T1, Hematopoietic prostaglandin D synthase (Homo sapiens, UniProt O60760); assay: Binding affinity to recombinant human H-PGDS incubated for 1 hrs by competitive fluorescence polarization assay
Summary of the method: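 Competitive FP assay using a commercial kit. Recombinant human H-PGDS, glutathione and fluorescent probe in assay buffer. Compounds were added from DMSO stocks at final 2.50 μM to 2.44 nM (11 points), in triplicate, for 1 h at room temperature. Read at ex 470/em 530 nm in mP. IC50 is the concentration giving a 50% mP reduction, from a semi-log plot.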

[2] = target: T2, Protein cereblon/Hematopoietic prostaglandin D synthase (Homo sapiens, UniProt O60760+Q96SW2); assay: PROTAC activity at CRBN/H-PGDS in human KU812 cells assessed as reduction in H-PGDS levels incubated for 24 hrs by Western blotting analysis; type: cell-based, KU812 cell line
Summary of the method: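 KU812 cells were incubated with a compound concentration series for 24 h. SDS lysates (equal protein) were blotted for H-PGDS and β-actin with ECL quantification. The H-PGDS/actin ratio was set relative to DMSO (100%); mean ± SEM, n = 3. DC50 came from a linear fit through the three points spanning 50% protein level.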
Target sequence in this assay (O60760 whole entry): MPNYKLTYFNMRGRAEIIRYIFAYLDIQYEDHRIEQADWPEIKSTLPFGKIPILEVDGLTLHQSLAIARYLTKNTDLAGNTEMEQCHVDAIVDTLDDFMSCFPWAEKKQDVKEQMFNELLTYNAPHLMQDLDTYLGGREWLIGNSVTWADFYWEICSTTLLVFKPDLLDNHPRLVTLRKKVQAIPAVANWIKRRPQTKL
Target sequence in this assay (Q96SW2 whole entry): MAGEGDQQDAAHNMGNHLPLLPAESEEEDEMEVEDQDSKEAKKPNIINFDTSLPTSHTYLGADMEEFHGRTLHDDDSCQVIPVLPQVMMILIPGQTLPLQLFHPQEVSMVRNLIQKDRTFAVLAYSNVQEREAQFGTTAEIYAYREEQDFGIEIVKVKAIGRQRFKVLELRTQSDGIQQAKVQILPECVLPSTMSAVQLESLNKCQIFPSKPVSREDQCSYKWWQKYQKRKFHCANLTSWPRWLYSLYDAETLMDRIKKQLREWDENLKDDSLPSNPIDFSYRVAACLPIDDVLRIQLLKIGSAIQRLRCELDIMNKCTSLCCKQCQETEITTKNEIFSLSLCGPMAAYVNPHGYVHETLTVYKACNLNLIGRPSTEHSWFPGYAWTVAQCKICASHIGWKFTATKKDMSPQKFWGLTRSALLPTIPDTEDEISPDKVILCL

[3] = target: T2, Protein cereblon/Hematopoietic prostaglandin D synthase; assay: PROTAC activity at CRBN/H-PGDS in human KU812 cells assessed as reduction in A23187-stimulated PGD2 levels at 10 nM preincubated for 24 hrs followed by A23187 stimulation for 30 mins by ELISA analysis relative to control; type: cell-based; details: KU812 cell line, time 24.5 hrs
Summary of the method: (§1)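 KU812 cells (human CML; RPMI-1640, 10% FBS, penicillin–streptomycin) were treated with compound for 24 h. They were then stimulated with 5 μM calcium ionophore A23187 for 30 min. PGD2 in the culture medium was quantified by PGD2-MOX ELISA per the kit instructions.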
Target sequence in this assay (O60760 whole entry, looked up): as the sequence (O60760 whole entry) above
Target sequence in this assay (Q96SW2 whole entry, looked up): as the sequence (Q96SW2 whole entry) above

[4] = target: T1, Hematopoietic prostaglandin D synthase; assay: Inhibition of H-PGDS in human KU812 cells assessed as reduction in A23187-stimulated PGD2 levels at 10 nM preincubated for 24 hrs followed by A23187 stimulation for 30 mins by ELISA analysis; type: cell-based; details: KU812 cell line, time 24.5 hrs; summary of the method: as §1
[5] = target: T2, Protein cereblon/Hematopoietic prostaglandin D synthase; assay: PROTAC activity at CRBN/H-PGDS in human KU812 cells assessed as reduction in H-PGDS levels at 1 nM incubated for 6 hrs by Western blotting analysis; type: cell-based; details: KU812 cell line
Summary of the method: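 KU812 cells were exposed to compound for 6 h, with MG132 or MLN7243 co-treatment or ligand competition in some arms. Lysates in SDS buffer were boiled and equal protein by BCA was run on SDS-PAGE. Blots used anti-H-PGDS and anti-β-actin with ECL detection. H-PGDS/β-actin was normalized to the DMSO control (100%); mean ± SEM, n = 3.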
Target sequence in this assay (O60760 whole entry, looked up): as the sequence (O60760 whole entry) above
Target sequence in this assay (Q96SW2 whole entry, looked up): as the sequence (Q96SW2 whole entry) above

T1 sequence (O60760 whole entry): as the sequence (O60760 whole entry) above

IC50 [1] [nM]	DC50 [2] [nM]	Activity [3]	inhibition [4]	Activity [5]	SMILES
78.1	0.0714	Active			Cn1cccc1C(=O)N1CCN(C(=O)Nc2ccc(N3CCC(C(=O)N4CCN(c5cccc6c5C(=O)N(C5CCC(=O)NC5=O)C6=O)CC4)CC3)cc2)CC1 (configuration not stated)
124	0.0238	Active			Cn1cccc1C(=O)N1CCN(C(=O)Nc2ccc(N3CCC(C(=O)N4CCN(c5ccc6c(c5)C(=O)N(C5CCC(=O)NC5=O)C6=O)CC4)CC3)cc2)CC1 (configuration not stated)
134			Active		Cn1cccc1C(=O)N1CCN(C(=O)Nc2ccc(N3CCC(C(=O)N4CCOCC4)CC3)cc2)CC1
116	0.0187	Active			O=C1CCC(N2C(=O)c3cccc(N4CCN(C(=O)C5CCN(c6ccc(NC(=O)c7cnc(Oc8ccccc8)nc7)cc6)CC5)CC4)c3C2=O)C(=O)N1 (configuration not stated)
211			Active		O=C(Nc1ccc(N2CCC(C(=O)N3CCOCC3)CC2)cc1)c1cnc(Oc2ccccc2)nc1
196	0.0276	Active		Active	O=C1CCC(N2C(=O)c3ccc(N4CCN(C(=O)C5CCN(c6ccc(NC(=O)c7cnc(Oc8ccccc8)nc7)cc6)CC5)CC4)cc3C2=O)C(=O)N1 (configuration not stated)
